Test [1] has as its system Clostridium perfringens. The test can be described thus: Antimicrobial activity against Clostridium perfringens assessed as percent resistant isolates after 48 hrs by agar dilution method. In kind it is functional.
Test [2] relates to Clostridium perfringens. The test can be described thus: Antimicrobial activity against Clostridium perfringens assessed as percent resistant isolates after 48 hrs by agar dilution method in presence of 4 ug/ml beta-lactamase inhibitor Tazobactam. In kind it is functional. In a few lines:
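CLSI agar dilution on recent Korean clinical anaerobe isolates. Inoculum 10^5 CFU per spot by replicator. Plates incubated in an anaerobic chamber at 37°C for 48 h. For piperacillin plus tazobactam, tazobactam was held constant at 4 μg/ml. Resistance and susceptibility rates derived from MICs.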
(Agar dilution tests growth on a series of plates holding different concentrations.)

On to `CO[C@@]1(NC(=O)C2SC(=C(C(N)=O)C(=O)O)S2)C(=O)N2C(C(=O)O)=C(CSc3nnnn3C)CS[C@@H]21` (some centres undefined) [CEFOTETAN], for which the Activity in the test on Clostridium perfringens [1] amounted to 0%. On the same count and under the same terms, to `CO[C@@]1(NC(=O)Cc2cccs2)C(=O)N2C(C(=O)O)=C(COC(N)=O)CS[C@@H]21` [CEFOXITIN] belongs 0%.

`O=C(N[C@H](CO)[C@H](O)c1ccc([N+](=O)[O-])cc1)C(Cl)Cl` [CHLORAMPHENICOL]: in the test with Clostridium perfringens [1], the Activity worked out at 0%. `CCC[C@@H]1C[C@@H](C(=O)N[C@@H]([C@H]2O[C@H](SC)[C@H](O)[C@@H](O)[C@H]2O)[C@H](C)Cl)N(C)C1` [CLINDAMYCIN]: in the test on Clostridium perfringens [1], the Activity was 7%.

In the case of `C[C@@H](O)[C@H]1C(=O)N2C(C(=O)O)=C(SCCNC=N)C[C@H]12` [IMIPENEM ANHYDROUS], in the test on Clostridium perfringens [1], the Activity is 0%. In the case of `C[C@@H](O)[C@H]1C(=O)N2C(C(=O)O)=C(S[C@@H]3CN[C@H](C(=O)N(C)C)C3)[C@H](C)[C@H]12` [MEROPENEM], the Activity in the test on Clostridium perfringens [1] amounted to 0%.

As to `Cc1ncc([N+](=O)[O-])n1CCO` [METRONIDAZOLE], the Activity with Clostridium perfringens [1] came out at 0%.

As for `CCN1CCN(C(=O)N[C@@H](C(=O)N[C@@H]2C(=O)N3[C@@H]2SC(C)(C)[C@@H]3C(=O)O)c2ccccc2)C(=O)C1=O` [PIPERACILLIN], the Activity with Clostridium perfringens [2] and in the test with Clostridium perfringens [1] was 0% throughout.

The values are drawn from ChEMBL document CHEMBL1671716, “Antimicrobial susceptibility patterns for recent clinical isolates of anaerobic bacteria in South Korea” (2010).
